Consider 15 molecules from ChEMBL document CHEMBL3593170 (J Nat Prod, 2015).

The source made the active and inactive calls. No cut-off for these calls is given here.

In data set [1] the target is T1, Transient receptor potential cation channel subfamily A member 1 (Homo sapiens, UniProt O75762). Put plainly: Activation of human TRPA1 expressed in TREx-HEK cells by Fluo-4 AM dye-based Ca2+ imaging assay. It counts as cell-based.
The target of data set [2] is Transient receptor potential cation channel subfamily M member 8 (Mus musculus) (UniProt Q8R4D5). Put plainly: Agonist activity at mouse TRPM8 expressed in TREx-HEK cells at 300 uM by Fluo-4 AM dye-based Ca2+ imaging assay. In kind it is cell-based. An outline of the steps:
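Mouse TRPM8 stably expressed in TREx HEK cells, induced with 1 μg/mL tetracycline; Fluo-4 AM 3 μM loading, 1 h, 37 °C; compounds 300 μM freshly diluted from DMSO; Ca2+ change read at 37 °C; ionomycin 5 μM for maximum fluorescence; menthol 100 μM agonist control, BCTC 10 μM antagonist.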

Data set [3] concerns the target T1, Transient receptor potential cation channel subfamily A member 1. The data set is described as follows: Activation of human TRPA1 expressed in TREx-HEK cells by Fluo-4 AM dye-based Ca2+ imaging assay relative to 100 uM ITC. In kind it is cell-based.
For data set [4], the target named is T2, Transient receptor potential cation channel subfamily V member 1 (Homo sapiens, UniProt Q8NER1). Put plainly: Activation of human TRPV1 expressed in TREx-HEK cells by Fluo-4 AM dye-based Ca2+ imaging assay relative to 10 uM capsaicin. It counts as cell-based.
T2 sequence (Q8NER1 whole entry): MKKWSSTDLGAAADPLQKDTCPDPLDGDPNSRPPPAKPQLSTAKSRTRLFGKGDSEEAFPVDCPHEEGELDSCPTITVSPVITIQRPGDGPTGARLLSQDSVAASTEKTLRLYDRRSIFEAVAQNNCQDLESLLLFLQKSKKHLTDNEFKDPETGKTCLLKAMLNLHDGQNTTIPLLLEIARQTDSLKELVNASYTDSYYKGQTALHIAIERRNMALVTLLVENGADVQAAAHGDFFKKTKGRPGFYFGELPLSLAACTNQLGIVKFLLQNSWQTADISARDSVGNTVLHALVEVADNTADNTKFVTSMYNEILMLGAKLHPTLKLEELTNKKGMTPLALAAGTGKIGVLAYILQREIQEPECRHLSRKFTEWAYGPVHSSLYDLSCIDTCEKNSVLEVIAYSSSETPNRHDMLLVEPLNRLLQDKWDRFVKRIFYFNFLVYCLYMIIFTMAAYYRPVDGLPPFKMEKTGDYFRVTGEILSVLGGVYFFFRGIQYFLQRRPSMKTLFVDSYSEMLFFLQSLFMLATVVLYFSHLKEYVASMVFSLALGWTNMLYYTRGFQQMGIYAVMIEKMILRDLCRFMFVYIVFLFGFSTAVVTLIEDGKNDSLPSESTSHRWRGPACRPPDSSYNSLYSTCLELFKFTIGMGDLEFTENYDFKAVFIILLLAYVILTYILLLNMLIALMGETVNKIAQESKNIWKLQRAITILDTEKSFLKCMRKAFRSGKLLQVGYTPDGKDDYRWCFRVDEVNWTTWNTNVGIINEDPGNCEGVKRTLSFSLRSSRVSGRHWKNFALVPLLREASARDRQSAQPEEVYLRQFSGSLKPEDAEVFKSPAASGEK
Data set [5] has as its target T2, Transient receptor potential cation channel subfamily V member 1. The data set is described as follows: Activation of human TRPV1 expressed in TREx-HEK cells at 300 uM by Fluo-4 AM dye-based Ca2+ imaging assay. In kind it is cell-based. Summed up:
(§1)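 TREx HEK cells stably expressing hTRPV1 (tetracycline 1 μg/mL induction) or parental TREx HEK cells lacking TRPV1, Fluo-4 AM (3 μM, 1 h, 37 °C) loaded; compounds at 300 μM, capsazepine 30 μM co-added where stated; Ca2+ at 37 °C as % of 5 μM ionomycin; mean ± SEM, n = 3−7.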

The target of data set [6] is T1, Transient receptor potential cation channel subfamily A member 1. The data set is described as follows: Activation of human TRPA1 expressed in TREx-HEK cells at 1 uM by Fluo-4 AM dye-based Ca2+ imaging assay. It counts as cell-based. Summed up:
(§2)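 Tetracycline-induced (1 μg/mL, 24 h after seeding) TREx HEK cells stably expressing hTRPA1, or TREx HEK cells not expressing TRPA1; Fluo-4 AM 3 μM loading 1 h 37 °C; Ca2+ change read at 37 °C. Response as % of 5 μM ionomycin; mean ± SEM, n = 3−8.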

Data set [7] addresses T2, Transient receptor potential cation channel subfamily V member 1. Put plainly: Activation of human TRPV1 expressed in TREx-HEK cells by Fluo-4 AM dye-based Ca2+ imaging assay. It counts as cell-based.
For data set [8], the target named is T1, Transient receptor potential cation channel subfamily A member 1. The data set is described as follows: Activation of human TRPA1 expressed in TREx-HEK cells at 1 uM in presence of TRPA1 antagonist HC030031 by Fluo-4 AM dye-based Ca2+ imaging assay. In kind it is cell-based. An outline of the steps: as §2
A short description of data set [9]: Effect on Ca2+ response in TREx-HEK cells at 1 uM by Fluo-4 AM dye-based Ca2+ imaging assay. The following applies: human. It counts as ADME, cell-based. An outline of the steps: as §2
The nature of data set [10]: Effect on Ca2+ response in TREx-HEK cells at 300 uM by Fluo-4 AM dye-based Ca2+ imaging assay. In kind it is ADME, cell-based. The following applies: human. An outline of the steps: as §1
In data set [11] the target is T2, Transient receptor potential cation channel subfamily V member 1. The data set is described as follows: Activation of human TRPV1 expressed in TREx-HEK cells at 300 uM in presence of TRPV1 antagonist CPZ by Fluo-4 AM dye-based Ca2+ imaging assay. It counts as cell-based. An outline of the steps:
as §1

The target in data set [12] is T1, Transient receptor potential cation channel subfamily A member 1. Put plainly: Activation of human TRPA1 expressed in TREx-HEK cells at 30 uM in presence of TRPA1 antagonist HC030031 by Fluo-4 AM dye-based Ca2+ imaging assay. In kind it is cell-based.
The target is the same in data set [13]. Put plainly: Activation of human TRPA1 expressed in TREx-HEK cells at 30 uM by Fluo-4 AM dye-based Ca2+ imaging assay. In kind it is cell-based. Summed up: (§3)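 Tetracycline-induced (1 μg/mL, 24 h after seeding) TREx HEK cells stably expressing hTRPA1, or TREx HEK cells not expressing TRPA1; Fluo-4 AM 3 μM loading 1 h 37 °C; Ca2+ change read at 37 °C. Compounds in DMSO, diluted in measuring buffer just before addition; 1 μM (30 μM for one compound); HC030031 30 μM co-added where stated. Response as % of 5 μM ionomycin; mean ± SEM, n = 3−8.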

Data set [14] can be described thus: Effect on Ca2+ response in TREx-HEK cells at 30 uM by Fluo-4 AM dye-based Ca2+ imaging assay. Particulars: human. In kind it is ADME, cell-based. Summed up:
as §3

Chain of Transient receptor potential cation channel subfamily M member 8 (Mus musculus) (Q8R4D5 whole entry): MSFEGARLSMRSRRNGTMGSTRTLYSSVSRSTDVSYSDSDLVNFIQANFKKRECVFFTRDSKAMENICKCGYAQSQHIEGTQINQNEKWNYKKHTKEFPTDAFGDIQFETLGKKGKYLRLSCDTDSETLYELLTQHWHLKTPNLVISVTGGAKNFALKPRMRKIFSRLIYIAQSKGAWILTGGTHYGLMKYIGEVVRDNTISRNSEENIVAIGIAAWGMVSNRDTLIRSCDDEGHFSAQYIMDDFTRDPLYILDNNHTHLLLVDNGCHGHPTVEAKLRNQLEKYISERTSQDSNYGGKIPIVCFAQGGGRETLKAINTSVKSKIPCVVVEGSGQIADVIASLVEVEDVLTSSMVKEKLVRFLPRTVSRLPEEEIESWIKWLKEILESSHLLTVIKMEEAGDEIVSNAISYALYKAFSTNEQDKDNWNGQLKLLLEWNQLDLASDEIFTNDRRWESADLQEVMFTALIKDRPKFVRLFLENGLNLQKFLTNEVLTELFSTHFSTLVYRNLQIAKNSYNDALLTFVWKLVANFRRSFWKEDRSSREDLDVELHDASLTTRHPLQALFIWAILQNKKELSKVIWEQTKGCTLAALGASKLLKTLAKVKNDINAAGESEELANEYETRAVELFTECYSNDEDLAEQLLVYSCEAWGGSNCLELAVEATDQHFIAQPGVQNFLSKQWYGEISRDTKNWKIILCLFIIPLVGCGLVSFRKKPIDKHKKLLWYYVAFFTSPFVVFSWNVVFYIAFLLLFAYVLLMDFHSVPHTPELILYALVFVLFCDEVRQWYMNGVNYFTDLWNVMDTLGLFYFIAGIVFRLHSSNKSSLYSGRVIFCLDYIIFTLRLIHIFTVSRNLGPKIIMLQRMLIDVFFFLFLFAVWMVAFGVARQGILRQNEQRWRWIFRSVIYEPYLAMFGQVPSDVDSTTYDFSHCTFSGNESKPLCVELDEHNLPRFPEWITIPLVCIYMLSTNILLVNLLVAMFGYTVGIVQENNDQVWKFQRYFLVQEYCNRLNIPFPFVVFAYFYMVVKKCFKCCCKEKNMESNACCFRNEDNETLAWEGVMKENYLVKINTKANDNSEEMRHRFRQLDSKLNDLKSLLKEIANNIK
T1 sequence (O75762 whole entry): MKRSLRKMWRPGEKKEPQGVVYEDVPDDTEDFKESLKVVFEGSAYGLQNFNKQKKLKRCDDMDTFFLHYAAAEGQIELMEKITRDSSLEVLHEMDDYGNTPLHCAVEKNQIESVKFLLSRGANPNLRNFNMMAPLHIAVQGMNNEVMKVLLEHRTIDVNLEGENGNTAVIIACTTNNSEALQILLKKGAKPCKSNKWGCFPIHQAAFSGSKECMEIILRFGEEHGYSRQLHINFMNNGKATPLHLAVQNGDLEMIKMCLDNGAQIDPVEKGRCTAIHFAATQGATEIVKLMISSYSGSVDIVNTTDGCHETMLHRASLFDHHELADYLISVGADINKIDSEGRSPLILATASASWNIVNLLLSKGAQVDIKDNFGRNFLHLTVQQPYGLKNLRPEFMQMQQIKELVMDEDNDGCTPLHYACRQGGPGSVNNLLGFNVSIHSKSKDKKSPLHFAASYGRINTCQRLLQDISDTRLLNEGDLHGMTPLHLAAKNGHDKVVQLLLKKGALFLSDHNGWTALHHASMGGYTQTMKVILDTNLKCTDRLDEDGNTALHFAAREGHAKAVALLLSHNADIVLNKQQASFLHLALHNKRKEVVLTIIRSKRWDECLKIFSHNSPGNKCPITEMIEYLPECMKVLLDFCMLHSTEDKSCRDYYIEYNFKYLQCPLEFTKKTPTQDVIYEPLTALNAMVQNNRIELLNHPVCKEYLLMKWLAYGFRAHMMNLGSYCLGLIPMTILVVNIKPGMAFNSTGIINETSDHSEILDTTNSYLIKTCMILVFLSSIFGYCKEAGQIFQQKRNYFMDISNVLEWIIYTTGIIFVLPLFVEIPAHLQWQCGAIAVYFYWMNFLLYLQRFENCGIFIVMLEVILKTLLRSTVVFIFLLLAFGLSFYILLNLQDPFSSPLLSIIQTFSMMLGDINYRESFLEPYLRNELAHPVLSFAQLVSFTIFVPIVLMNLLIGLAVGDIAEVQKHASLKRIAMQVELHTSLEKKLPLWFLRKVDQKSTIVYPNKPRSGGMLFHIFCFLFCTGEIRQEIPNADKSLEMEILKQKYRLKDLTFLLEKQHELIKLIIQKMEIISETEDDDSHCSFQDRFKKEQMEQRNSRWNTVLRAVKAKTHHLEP

By EC50 is commonly meant the concentration needed to bring the measured effect to its halfway point. For `C=CCCN=C=S`, the concentration for a half-maximal effect (EC50) in data set [1] was 360 nM; in data set [7] (trex-hek), “Not Active”. The outcome in data set [2], in data set [5] and in data set [8] was inactive. Moreover, in data set [3], the max activation was determined as 95%. The max activation result in [4] was “inactive”. For the same molecule, in [6], the outcome was Active. Also, the Activity entry in [9] is “Non-toxic”.

Regarding `C=CCN=C=S` [ALLYL ISOTHIOCYANATE], the outcome in [2], in data set [8] and in data set [11] was inactive. Besides, the max activation in data set [3] stood at 97%; in data set [4], 25%. For the same molecule, the Activity entry in [10] and in data set [9] was “Non-toxic” throughout. Further, the outcome in [5] and in data set [6] was Active. The EC50 in data set [7] (read-out: EC50) amounted to 160000 nM.

In the case of `Oc1ccc(CN=C=S)cc1`, the result in data set [12], in data set [2] and in data set [11] was inactive. In addition, the EC50 stood at 20000 nM in data set [1] and 170000 nM in [7] (read-out: EC50). In addition, the outcome in [13] and in data set [5] was Active. Also, the max activation worked out at 96% in [3] and 63% in data set [4]. In addition, the Activity entry in data set [14] and in [10] was “Non-toxic” in each case.

In the case of `C=CCCCCCN=C=S`, the EC50 is 1050 nM in data set [1] and “Not Active” in [7] (trex-hek). In addition, the result in [2], in data set [5] and in data set [8] was inactive. In data set [3], the max activation turned out to be 90%. Besides, the max activation result in [4] is “inactive”. In [6], the result was Active. In [9], the Activity result was “Non-toxic”.

On to `S=C=NCCc1ccccc1` [PHENETHYLISOTHIOCYANATE], for which the EC50 came to 370 nM in data set [1] and 180000 nM in data set [7] (read-out: EC50). The outcome in data set [2], in data set [8] and in data set [11] was inactive. In addition, the max activation in [3] was 94%; in data set [4] it was 43%. For the same molecule, the Activity result in data set [10] and in data set [9] was “Non-toxic” throughout. Besides, the result in [5] and in data set [6] was Active.

`CC(C)N=C=S` [ISOPROPYL ISOTHIOCYANATE]: the concentration giving a half-maximal response (EC50) came to 530 nM in data set [1] and 100000 nM in data set [7] (read-out: EC50). Further, the outcome in data set [2], in data set [8] and in data set [11] was inactive. For the same molecule, the max activation in data set [3] was found to be 82%; in data set [4] it was 50%. Further, the Activity entry in [10] and in data set [9] was “Non-toxic” in each case. The result in data set [5] and in data set [6] was Active.

For `CCC(C)N=C=S` (centres undefined), the EC50 in [1] turned out to be 680 nM; in data set [7] (read-out: EC50), 100000 nM. Besides, the result in data set [2], in [8] and in data set [11] was inactive. For the same molecule, the max activation in data set [3] turned out to be 88%; in data set [4], 62%. Besides, the Activity entry in data set [10] and in data set [9] was “Non-toxic” throughout. Moreover, the result in [5] and in [6] was Active.

`S=C=NCc1ccccc1` [BENZYL ISOTHIOCYANATE]: the EC50 is 250 nM in [1] and 223000 nM in data set [7] (read-out: EC50). Further, the result in [2], in data set [8] and in [11] was inactive. The max activation in data set [3] is 95%; in [4], 49%. For the same molecule, the Activity entry in [10] and in data set [9] was “Non-toxic” in each case. The result in data set [5] and in data set [6] was Active.

For the molecule `C=CCCCCN=C=S`, the EC50 in [1] is 1040 nM; in [7] (trex-hek), “Not Active”. For the same molecule, the result in data set [2], in [5] and in data set [8] was inactive. The same molecule displayed a max activation in data set [3] of 93%. Moreover, the max activation entry in data set [4] is “inactive”. In data set [6], the result was Active. Further, the Activity result in [9] is reported as “Non-toxic”.

As to `CSCCCCCCN=C=S`, the concentration for a half-maximal effect (EC50) in data set [1] is 580 nM; in data set [7] (trex-hek) it was “Not Active”. Further, the result in data set [2], in [5] and in data set [8] was inactive. The molecule further yielded a max activation in data set [3] of 92%. For the same molecule, the max activation entry in data set [4] was “inactive”. Further, the outcome in [6] was Active.

With `C=CCCCN=C=S`, the values for the half-maximal effective concentration (EC50) in data set [1] and in data set [7] (trex-hek) were 540 nM and “Not Active”, respectively. In addition, the result in [2], in data set [5] and in [8] was inactive. The same molecule yielded a max activation in [3] of 90%. Further, the max activation entry in data set [4] was “inactive”. Further, in [6], the result was Active. Further, the Activity result in [9] is given as “Non-toxic”.

Consider `CSCCCN=C=S`, for which the values for the EC50 in data set [1] and in data set [7] (trex-hek) were 450 nM and “Not Active”, respectively. Also, the outcome in data set [2], in [5] and in data set [8] was inactive. In addition, the max activation in [3] came out at 94%. Further, the max activation entry in [4] is “inactive”. Further, the result in [6] was Active. For the same molecule, in [9], the Activity result was “Non-toxic”.

For the molecule `CSCCCCCN=C=S`, the figures for the EC50 in data set [1] and in [7] (trex-hek) were 500 nM and “Not Active”, respectively. The outcome in data set [2], in data set [5] and in data set [8] was inactive. For the same molecule, the max activation in data set [3] was found to be 92%. The max activation result in data set [4] was “inactive”. Moreover, in data set [6], the result was Active. Also, the Activity entry in data set [9] is reported as “Non-toxic”.

Take `CSCCCCCCCN=C=S`: the half-maximal effective concentration (EC50) in data set [1] is 610 nM; in data set [7] (trex-hek), “Not Active”. Moreover, the result in [2], in data set [5] and in data set [8] was inactive. The same molecule came in with a max activation in data set [3] of 90%. Also, the max activation result in [4] is “inactive”. Besides, the result in data set [6] was Active. Besides, the Activity entry in [9] was “Non-toxic”.

As for `CC(C)CN=C=S`, the EC50 was 690 nM in data set [1] and “Not Active” in data set [7] (trex-hek). Besides, the result in data set [2] and in [8] was inactive. For the same molecule, the max activation in [3] came to 89%. Moreover, in data set [4], the max activation result was “inactive”. Moreover, the result in data set [6] was Active. In addition, the Activity result in [9] is “Non-toxic”.
